Among the data in ChEMBL document CHEMBL1133213, “Synthesis, molecular modeling and preliminary biological evaluation of 1-amino-3-phosphono-3-cyclopentene-1-carboxylic acid and 1-amino-3-phosphono-2-cyclopentene-1-carboxylic acid, two novel agonists of metabotropic glutamate receptors of group III” (Bioorg Med Chem Lett, 2000) are EC50 and IC50 values, retold here.

In experiment [1] the target is T1, Metabotropic glutamate receptor 4 (Homo sapiens, UniProt Q14833). The experiment can be described thus: Agonistic activity at Metabotropic glutamate receptor 4 expressed in mammalian cells by GTPgammaS binding assay. It is filed as cell-based. A digest of the protocol: (§1)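 [35S]-GTPγS binding to membranes prepared from CHO cells expressing human mGlu4a. Stimulation is normalised to that given by 1 mM L-Glu. Points are mean ± SEM of three determinations from one experiment.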

In experiment [2] the target is T2, Metabotropic glutamate receptor 2 (Homo sapiens, UniProt Q14416). The experiment can be described thus: Agonistic activity on Human mGlu2 receptor expressed in recombinant mammalian cells by GTPgammaS binding assay. Type of experiment: cell-based. A digest of the protocol:
(§2)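 [35S]-GTPγS binding assay in a CHO cell line expressing human mGlu2.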
Background: Binding of GTPγS marks nucleotide exchange on a G protein.

Experiment [3] concerns the target T1, Metabotropic glutamate receptor 4. In words: Agonistic activity on Human mGlu4a receptor expressed in recombinant mammalian cells by GTPgammaS binding assay; Partial agonist. Type of experiment: cell-based. A digest of the protocol: as §1
The target is the same in experiment [4]. In words: Inhibitory concentration on Human mGlu4 receptor expressed in recombinant mammalian cells by GTPgammaS binding assay. Type of experiment: cell-based.
Experiment [5] shares this target. The experiment can be described thus: Inhibition of forskolin-stimulated cAMP accumulation in CHO cells expressing hmGlu4a. Type of experiment: functional, cell-based. In general terms: Cyclic AMP is a second messenger, typically raised through Gs and lowered through Gi signalling.
Experiment [6] has as its target T2, Metabotropic glutamate receptor 2. In words: Inhibitory concentration on Human mGlu2 receptor expressed in recombinant mammalian cells by GTPgammaS binding assay. Type of experiment: cell-based. In a few lines: as §2
Experiment [7] shares this target. In words: Inhibitory concentration on Human Metabotropic glutamate receptor 2 expressed in recombinant mammalian cells by GTPgammaS binding assay. Type of experiment: cell-based. In a few lines: as §2
Experiment [8] concerns the target T1, Metabotropic glutamate receptor 4. In words: Inhibition of forskolin-stimulated cAMP accumulation in CHO cells expressing hmGlu4a; No full inhibition. Type of experiment: functional, cell-based.
Experiment [9] shares this target. The experiment can be described thus: Agonistic activity on Human mGlu4a receptor expressed in recombinant mammalian cells by GTPgammaS binding assay. Type of experiment: cell-based. In a few lines:
as §1

Experiment [10] deals with T2, Metabotropic glutamate receptor 2. The experiment can be described thus: Agonistic activity on Human Metabotropic glutamate receptor 2 expressed in recombinant mammalian cells by GTPgammaS binding assay. Type of experiment: cell-based. A digest of the protocol:
as §2

T2 sequence (Q14416 whole entry): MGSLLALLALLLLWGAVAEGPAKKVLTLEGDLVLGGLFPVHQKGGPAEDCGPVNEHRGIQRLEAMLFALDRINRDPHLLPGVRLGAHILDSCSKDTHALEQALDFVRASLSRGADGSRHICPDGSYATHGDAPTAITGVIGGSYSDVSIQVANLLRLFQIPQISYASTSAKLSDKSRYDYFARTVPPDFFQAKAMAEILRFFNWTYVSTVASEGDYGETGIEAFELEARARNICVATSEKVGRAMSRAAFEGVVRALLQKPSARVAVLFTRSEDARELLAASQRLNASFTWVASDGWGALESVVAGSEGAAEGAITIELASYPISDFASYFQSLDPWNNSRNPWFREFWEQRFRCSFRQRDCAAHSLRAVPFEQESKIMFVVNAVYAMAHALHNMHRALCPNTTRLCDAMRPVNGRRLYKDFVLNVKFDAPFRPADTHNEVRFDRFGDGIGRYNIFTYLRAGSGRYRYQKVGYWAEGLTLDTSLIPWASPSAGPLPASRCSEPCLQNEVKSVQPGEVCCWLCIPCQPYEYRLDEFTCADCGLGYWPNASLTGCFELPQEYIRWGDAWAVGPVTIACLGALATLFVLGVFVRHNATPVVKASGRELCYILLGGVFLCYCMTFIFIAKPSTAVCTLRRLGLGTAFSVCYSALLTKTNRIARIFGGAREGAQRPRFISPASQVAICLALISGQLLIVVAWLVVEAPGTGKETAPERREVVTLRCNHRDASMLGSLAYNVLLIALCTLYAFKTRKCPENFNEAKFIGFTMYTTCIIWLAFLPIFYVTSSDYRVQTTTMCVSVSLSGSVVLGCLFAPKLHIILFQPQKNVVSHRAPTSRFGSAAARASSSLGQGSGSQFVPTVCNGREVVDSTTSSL
T1 sequence (Q14833 whole entry): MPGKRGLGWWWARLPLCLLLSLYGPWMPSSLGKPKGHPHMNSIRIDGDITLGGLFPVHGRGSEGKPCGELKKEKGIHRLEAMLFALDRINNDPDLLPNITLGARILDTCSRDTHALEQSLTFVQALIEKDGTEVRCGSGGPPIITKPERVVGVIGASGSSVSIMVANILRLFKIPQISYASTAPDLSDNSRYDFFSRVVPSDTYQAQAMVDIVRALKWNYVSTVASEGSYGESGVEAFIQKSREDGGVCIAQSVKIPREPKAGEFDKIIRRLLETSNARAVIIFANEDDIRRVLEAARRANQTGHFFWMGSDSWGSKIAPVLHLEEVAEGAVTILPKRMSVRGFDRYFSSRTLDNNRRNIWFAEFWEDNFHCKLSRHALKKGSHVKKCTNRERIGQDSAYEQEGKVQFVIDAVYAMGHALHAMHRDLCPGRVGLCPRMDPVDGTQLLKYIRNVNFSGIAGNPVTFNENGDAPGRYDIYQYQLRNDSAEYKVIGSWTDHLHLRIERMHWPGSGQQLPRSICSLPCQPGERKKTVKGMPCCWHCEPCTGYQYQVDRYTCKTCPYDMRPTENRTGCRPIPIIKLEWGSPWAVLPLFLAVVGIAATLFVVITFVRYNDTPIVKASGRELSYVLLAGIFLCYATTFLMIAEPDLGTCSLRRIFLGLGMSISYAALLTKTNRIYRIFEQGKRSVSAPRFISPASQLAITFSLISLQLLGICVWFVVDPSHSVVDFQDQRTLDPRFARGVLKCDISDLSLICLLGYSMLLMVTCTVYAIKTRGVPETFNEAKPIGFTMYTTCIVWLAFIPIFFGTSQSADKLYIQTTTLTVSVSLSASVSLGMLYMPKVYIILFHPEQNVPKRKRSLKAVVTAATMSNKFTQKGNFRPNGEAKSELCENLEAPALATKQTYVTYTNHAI

What is called EC50 is the concentration at which the effect is half-maximal. In the case of `NC1(C(=O)O)C[C@@H](C(=O)O)[C@H](C(=O)O)C1`, the midpoint of the response in experiment [1], the EC50, lay at 9 µM.

In the case of `N[C@@]1(C(=O)O)C[C@H](C(=O)O)[C@H](C(=O)O)C1`, it took 7 µM to reach a half-maximal effect in [1] (EC50).

With `N[C@@H](COP(=O)(O)O)C(=O)O` [DEXFOSFOSERINE], the EC50 in experiment [1] was 1 µM.

For `N[C@@H](CCP(=O)(O)O)C(=O)O`, the EC50 in [1] stood at 0.5 µM.

In experiment [1], `NC(C(=O)O)c1ccc(P(=O)(O)O)cc1` (stereo unspecified) had an EC50 of 4.7 µM.

In the case of `N[C@]1(C(=O)O)C[C@@H]1CP(=O)(O)O`, the midpoint of the response in [1], the EC50, lay at 0.58 µM.

In experiment [1], `N[C@]1(C(=O)O)C[C@H]1CP(=O)(O)O` returned an EC50 of 7.9 µM.

As usually defined, the IC50 is the point on the concentration scale where inhibition reaches its midpoint. On to `NC1(C(=O)O)C=C(P(=O)(O)O)CC1` (stereo unspecified), for which the EC50 was more than 300 µM in [2], more than 30 µM in experiment [3] and more than 30 µM in [5]. In addition, the IC50 is more than 100 µM in experiment [4], more than 100 µM in experiment [5] and more than 200 µM in [6].

In turn, `N[C@@]1(C(=O)O)CCC(P(=O)(O)O)C1` (single isomer, unassigned) gave an EC50 in experiment [1] of 27 µM.

Take `NC1(C(=O)O)CC=C(P(=O)(O)O)C1` (stereo unspecified): the half-maximal inhibitory concentration (IC50) is more than 300 µM in experiment [7], more than 100 µM in experiment [4] and more than 100 µM in experiment [5]. Also, the EC50 was approximately 30 µM in experiment [8], 17 µM in experiment [9] and more than 300 µM in [10].

For `N[C@@]1(C(=O)O)CC[C@H](P(=O)(O)O)C1`, in [1], the response was half-maximal at 86 µM (EC50).
